In ChEMBL document CHEMBL4145474, “Discovery of novel piperonyl derivatives as diapophytoene desaturase inhibitors for the treatment of methicillin-, vancomycin- and linezolid-resistant Staphylococcus aureus infections” (Eur J Med Chem, 2018):
The source made the active and inactive calls. The rule behind the calls is not given here.

Assays:
HepG2 = assay: Cytotoxicity against human HepG2 cells assessed as reduction in cell viability after 72 hrs by CCK-8 assay; assay type: functional; conditions: HepG2, 72 h
Outline: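 HepG2 or HEK-293T cells were seeded at 5000 per well and grown 24 h at 37 °C, 5% CO₂. Cells were then exposed to compound for 72 h; compound came from DMSO, diluted in medium to final DMSO <0.4%, with a DMSO-matched vehicle control. Viability was read by 10% CCK-8 for 1 h, absorbance 450 nm, in triplicate.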

Staphylococcus aureus [1] = assay: Inhibition of pigmentation in vancomycin-intermediate methicillin-resistant Staphylococcus aureus Mu50 after 48 hrs by spectrophotometric method; assay type: functional, organism-based; conditions: Mu50, 48 h
Outline: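 Bacteria grown in 4 mL TSB for 48 h at 37 °C with compound serially diluted from DMSO, in duplicate; DMSO vehicle control and non-pigmented CrtN mutant as reference. Cells from 3 mL of culture washed twice with 0.01 M PBS and pigment extracted into methanol. Absorbance read at 450 nm; IC50 fitted from the concentration series.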

Staphylococcus aureus [2] = assay: Antibacterial activity against methicillin-resistant Staphylococcus aureus USA300 LAC assessed as decrease in bacterial survival at 1 uM after 24 hrs by H2O2 killing assay; assay type: functional, organism-based
Staphylococcus aureus [3] = assay: Antibacterial activity against methicillin-resistant Staphylococcus aureus USA400 MW2 assessed as decrease in bacterial survival at 1 uM after 24 hrs by H2O2 killing assay; assay type: functional, organism-based
Staphylococcus aureus [4] = assay: Antibacterial activity against vancomycin-intermediate methicillin-resistant Staphylococcus aureus Mu50 assessed as decrease in bacterial survival at 1 uM after 24 hrs by H2O2 killing assay; assay type: functional, organism-based
[5] = biological target: T1, 4,4'-diapophytoene desaturase (4,4'-diaponeurosporene-forming) (Staphylococcus aureus (strain Newman)) (UniProt O07855); assay: Inhibition of CrtN in wild type Staphylococcus aureus Newman assessed as decrease in bacterial survival at 1 uM after 24 hrs by H2O2 killing assay relative to control; conditions: Staphylococcus aureus subsp. aureus str. Newman
T1 sequence (whole entry): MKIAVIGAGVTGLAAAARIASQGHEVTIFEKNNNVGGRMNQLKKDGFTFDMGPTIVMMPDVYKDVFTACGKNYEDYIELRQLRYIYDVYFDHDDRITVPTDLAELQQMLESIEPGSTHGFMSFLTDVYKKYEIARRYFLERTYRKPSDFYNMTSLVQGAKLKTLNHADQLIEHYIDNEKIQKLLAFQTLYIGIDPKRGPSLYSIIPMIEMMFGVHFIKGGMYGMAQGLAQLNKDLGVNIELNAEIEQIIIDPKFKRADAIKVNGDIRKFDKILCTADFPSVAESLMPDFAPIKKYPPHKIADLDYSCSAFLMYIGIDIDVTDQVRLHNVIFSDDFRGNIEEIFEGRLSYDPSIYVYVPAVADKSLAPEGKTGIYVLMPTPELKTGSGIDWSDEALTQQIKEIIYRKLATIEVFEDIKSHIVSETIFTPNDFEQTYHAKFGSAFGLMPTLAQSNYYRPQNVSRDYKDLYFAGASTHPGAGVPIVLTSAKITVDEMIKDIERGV
Outline: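 Bacteria were grown 24 h at 37 °C in TSB with compound, DMSO vehicle or NAC, then washed twice in PBS. Each reaction held 4 × 10⁶ CFU with H₂O₂ at 1.5% final, shaken 30 min at 37 °C and 250 rpm, then quenched with 1000 U/mL catalase. Survival was counted as CFU on TSA. Two independent experiments.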

Staphylococcus aureus [6] = assay: Growth inhibition of methicillin-resistant Staphylococcus aureus USA400 MW2 at 0.2 mM incubated for overnight; assay type: functional, organism-based
Outline: (§1)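 Overnight cultures washed in PBS and diluted in TSB to OD600 ~1.0. Inoculated to a final OD600 of about 0.05 into TSB containing compound (0.2 or 0.05 mM, from a 20 mM DMSO stock) or DMSO growth control, overlaid with paraffin wax. OD600 read every 30 min during overnight incubation at 37 °C.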

Staphylococcus aureus [7] = assay: Growth inhibition of vancomycin-intermediate methicillin-resistant Staphylococcus aureus Mu50 at 0.2 mM incubated for overnight; assay type: functional, organism-based; outline: as §1
Staphylococcus aureus [8] = assay: Inhibition of pigmentation in wild type Staphylococcus aureus Newman after 48 hrs by spectrophotometric method; assay type: functional, organism-based
Outline: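 S. aureus Newman was grown in TSB 48 h at 37 °C with a concentration series of compound in DMSO, in duplicate. Controls were a DMSO vehicle and a nonpigmented CrtN mutant. Cells were washed twice in 0.01 M PBS and pigment extracted in methanol. A450 was measured and IC50 derived by curve fitting.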

[9] = biological target: T1, 4,4'-diapophytoene desaturase (4,4'-diaponeurosporene-forming) (Staphylococcus aureus (strain Newman)); assay: Inhibition of Staphylococcus aureus Newman 6His-tagged CrtN expressed in Escherichia coli BL21(DE3) assessed as 4,4'-diapophytoene accumulation by UV-HPLC analysis; conditions: Staphylococcus aureus subsp. aureus str. Newman
Outline: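 Substrate was E. coli-derived diapophytoene emulsified with phosphatidylcholine in 0.02 M HEPES pH 7.5. Run anaerobically (glucose oxidase 20 U/mL, catalase 20000 U/mL, glucose 2 mM final) overnight at 37 °C, stopped with methanol. Triplicate; diapophytoene monitored by HPLC at 286 nm.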

Staphylococcus aureus [10] = assay: Antibacterial activity against wild type Staphylococcus aureus Newman infected in BALB/c mouse assessed as decrease in bacterial survival in mouse kidney at 0.1 to 0.4 mg, ip bid administered 4.5 days after 6 hrs bacterial infection measured after 90 hrs; assay type: functional, organism-based
Outline: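 Female BALB/c mice, 6-8 weeks old, infected retro-orbitally with 2.2 × 10⁷ CFU S. aureus Newman. Intraperitoneal dosing in 12 intervals: pre-treatment groups received a total of 50 or 200 mg/kg starting before infection; post-treatment groups received a total of 39 or 156 mg/kg starting 6 h after infection. Vehicle was ddH₂O. At 90 h post-infection, liver or kidney was homogenized in PBS/0.01% Triton X-100 and plated on TSA for CFU.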

Staphylococcus aureus [11] = assay: Antibacterial activity against vancomycin-intermediate methicillin-resistant Staphylococcus aureus Mu50 infected in BALB/c mouse assessed as decrease in bacterial survival in mouse liver at 0.1 to 0.4 mg, ip bid administered 4.5 days before 24 hrs bacterial infection measured after 90 hrs; assay type: functional, organism-based
Outline: (§2)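 6–8-week-old female BALB/c mice (SPF) dosed intraperitoneally twice daily over 4.5 d at 0.1 or 0.4 mg/bid. Pre-treatment started before infection; post-treatment started 6 h after infection. Vancomycin and linezolid controls given as pre-treatment at 0.4 mg/bid. Retro-orbital inoculation: Mu50 1.1 × 10⁹ CFU, NRS271 1.8 × 10⁸ CFU. Kidneys and livers homogenised in PBS/0.01% Triton X-100 and plated on TSA for CFU.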

Staphylococcus aureus [12] = assay: Antibacterial activity against vancomycin-intermediate methicillin-resistant Staphylococcus aureus Mu50 infected in BALB/c mouse assessed as decrease in bacterial survival in mouse liver at 0.1 to 0.4 mg, ip bid administered 4.5 days after 6 hrs bacterial infection measured after 90 hrs; assay type: functional, organism-based; outline: as §2
Staphylococcus aureus [13] = assay: Antibacterial activity against methicillin/linezolid-resistant Staphylococcus aureus NRS271 infected in BALB/c mouse assessed as decrease in bacterial survival in mouse liver at 0.1 to 0.4 mg, ip bid administered 4.5 days after 6 hrs bacterial infection measured after 90 hrs; assay type: functional, organism-based; outline: as §2
Staphylococcus aureus [14] = assay: Antibacterial activity against wild type Staphylococcus aureus Newman infected in BALB/c mouse assessed as decrease in bacterial survival in mouse liver at 0.1 mg, ip bid administered 4.5 days after 6 hrs bacterial infection measured after 90 hrs relative to control; assay type: functional

CN(C/C=C/C=C/c1ccc(C(F)(F)F)cc1F)Cc1ccc2c(c1)OCO2.Cl
CC50 (HepG2): 90300 nM
IC50 (Staphylococcus aureus [1]): 2.5 nM
Activity (Staphylococcus aureus [2]): inactive
Activity (Staphylococcus aureus [3]): inactive
Activity (Staphylococcus aureus [4]): inactive
fold change (FC) [5]: 11.7
growth inhibition (GI) (Staphylococcus aureus [6]): inactive
growth inhibition (GI) (Staphylococcus aureus [7]): inactive
IC50 (Staphylococcus aureus [8]): 4.02 nM
inhibition [9]: Active
Activity (Staphylococcus aureus [10]): Active
Activity (Staphylococcus aureus [11]): Active
Activity (Staphylococcus aureus [12]): Active
Activity (Staphylococcus aureus [13]): inactive
Activity (Staphylococcus aureus [14]): 97.06%
